Data published in ChEMBL document CHEMBL1127482 (J Med Chem, 1994).

Columns and labels:
Canis familiaris = species on record: Canis familiaris; test: Effect of compound on template bleeding time in dogs; type: functional, Canis lupus familiaris
Homo sapiens = species on record: Homo sapiens; test: Inhibition of 10 uM ADP induced platelet aggregation in human platelet rich citreated plasma (PRP); type: functional
Summary of the method: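 Aggregation is read as the increase in light transmission in an aggregometer, with platelets used within 3 h of collection. IC50 comes from regression of dose-response curves for inhibition of maximal aggregation, adjusted against a standard run in each experiment.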

Integrin alpha-5/beta-1 = Integrin alpha-5/beta-1 (Homo sapiens, UniProt P05556+P08648); test: Binding affinity against integrin alpha5-beta1 in enzyme linked immunosorbent assay (ELISA); type: protein-complex assay
Integrin alpha-V/beta-5 = Integrin alpha-V/beta-5 (Homo sapiens, UniProt P06756+P18084); test: Binding affinity against integrin alpha V-beta5 in enzyme linked immunosorbent assay (ELISA); type: protein-complex assay
Summary of the method: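 It is added to wells coated with human vitronectin in 0.1 M carbonate, pH 9.6, with 10-fold serial peptide dilutions for 3 h at room temperature. Detection uses rabbit anti-VnR, HRP anti-rabbit IgG and o-phenylenediamine/H2O2.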

[1] = target: Integrin alpha-IIb/beta-3 (Homo sapiens, UniProt P05106+P08514); test: Binding affinity against integrin alpha 2b-beta 3 in enzyme linked immunosorbent assay (ELISA); type: protein-complex assay
Summary of the method: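 Purified human platelet αIIbβ3 (from outdated platelets, octyl glucoside extract) in TBS with 20 mM octyl glucoside, 2 mM MgCl2 and 2 mM CaCl2 binds to plate-coated human fibrinogen (10 µg/mL in TBS) with 10-fold serial peptide dilutions for 3 h at room temperature. Bound receptor is detected with rabbit anti-αIIbβ3, then HRP anti-rabbit IgG, with o-phenylenediamine/H2O2 at pH 5.0. IC50 is reported.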

Integrin alpha-V/beta-5, sequence (P06756 31-889 limits assumed): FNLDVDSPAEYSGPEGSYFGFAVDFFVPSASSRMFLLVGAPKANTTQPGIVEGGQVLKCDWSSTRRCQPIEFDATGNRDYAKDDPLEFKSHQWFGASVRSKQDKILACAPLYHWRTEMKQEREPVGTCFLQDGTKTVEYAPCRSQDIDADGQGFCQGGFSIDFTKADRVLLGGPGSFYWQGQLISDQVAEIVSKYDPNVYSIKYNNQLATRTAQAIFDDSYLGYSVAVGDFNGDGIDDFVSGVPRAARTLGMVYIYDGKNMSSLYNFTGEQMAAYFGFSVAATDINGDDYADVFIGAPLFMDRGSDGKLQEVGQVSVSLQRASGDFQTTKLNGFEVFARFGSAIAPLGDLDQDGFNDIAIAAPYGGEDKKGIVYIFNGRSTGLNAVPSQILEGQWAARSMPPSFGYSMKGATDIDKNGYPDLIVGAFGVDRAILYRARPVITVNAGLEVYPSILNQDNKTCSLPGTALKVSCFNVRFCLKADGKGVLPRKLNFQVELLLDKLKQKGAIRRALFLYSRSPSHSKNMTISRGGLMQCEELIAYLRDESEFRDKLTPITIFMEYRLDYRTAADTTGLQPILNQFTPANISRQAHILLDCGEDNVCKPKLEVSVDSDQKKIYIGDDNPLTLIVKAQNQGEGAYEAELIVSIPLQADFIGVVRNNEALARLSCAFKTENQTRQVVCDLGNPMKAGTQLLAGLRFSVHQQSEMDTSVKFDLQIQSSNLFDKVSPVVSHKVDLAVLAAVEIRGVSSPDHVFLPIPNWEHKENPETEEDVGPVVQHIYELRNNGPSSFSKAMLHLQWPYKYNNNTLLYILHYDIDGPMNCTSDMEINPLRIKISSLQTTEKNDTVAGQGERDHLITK
Integrin alpha-V/beta-5, sequence (P06756 891-1048 limits assumed): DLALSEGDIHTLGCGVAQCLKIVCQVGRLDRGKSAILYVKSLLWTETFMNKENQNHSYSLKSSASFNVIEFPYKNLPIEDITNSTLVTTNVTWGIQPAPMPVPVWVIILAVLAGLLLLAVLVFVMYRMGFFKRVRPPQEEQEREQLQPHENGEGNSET
Integrin alpha-V/beta-5, sequence (P18084 24-799 limits assumed): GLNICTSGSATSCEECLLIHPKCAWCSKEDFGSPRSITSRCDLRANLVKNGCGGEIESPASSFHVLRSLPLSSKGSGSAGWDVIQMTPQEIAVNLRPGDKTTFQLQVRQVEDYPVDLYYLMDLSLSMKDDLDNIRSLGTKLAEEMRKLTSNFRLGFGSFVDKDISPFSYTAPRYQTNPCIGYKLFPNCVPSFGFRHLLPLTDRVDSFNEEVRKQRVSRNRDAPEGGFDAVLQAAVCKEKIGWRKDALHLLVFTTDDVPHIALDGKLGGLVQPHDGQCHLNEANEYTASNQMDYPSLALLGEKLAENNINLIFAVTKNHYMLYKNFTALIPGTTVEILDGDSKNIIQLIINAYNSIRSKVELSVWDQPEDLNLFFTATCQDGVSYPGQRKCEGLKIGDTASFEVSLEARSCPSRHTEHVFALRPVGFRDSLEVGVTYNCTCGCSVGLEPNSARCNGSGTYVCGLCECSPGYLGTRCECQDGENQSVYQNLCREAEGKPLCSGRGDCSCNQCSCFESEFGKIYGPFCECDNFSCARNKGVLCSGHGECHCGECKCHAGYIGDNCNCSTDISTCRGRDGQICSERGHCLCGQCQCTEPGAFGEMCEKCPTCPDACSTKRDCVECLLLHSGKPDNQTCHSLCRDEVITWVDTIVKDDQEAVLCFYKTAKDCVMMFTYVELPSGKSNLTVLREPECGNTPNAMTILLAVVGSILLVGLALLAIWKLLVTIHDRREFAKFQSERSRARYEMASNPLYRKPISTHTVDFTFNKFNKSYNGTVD
Integrin alpha-5/beta-1, sequence (P05556 21-798 limits assumed): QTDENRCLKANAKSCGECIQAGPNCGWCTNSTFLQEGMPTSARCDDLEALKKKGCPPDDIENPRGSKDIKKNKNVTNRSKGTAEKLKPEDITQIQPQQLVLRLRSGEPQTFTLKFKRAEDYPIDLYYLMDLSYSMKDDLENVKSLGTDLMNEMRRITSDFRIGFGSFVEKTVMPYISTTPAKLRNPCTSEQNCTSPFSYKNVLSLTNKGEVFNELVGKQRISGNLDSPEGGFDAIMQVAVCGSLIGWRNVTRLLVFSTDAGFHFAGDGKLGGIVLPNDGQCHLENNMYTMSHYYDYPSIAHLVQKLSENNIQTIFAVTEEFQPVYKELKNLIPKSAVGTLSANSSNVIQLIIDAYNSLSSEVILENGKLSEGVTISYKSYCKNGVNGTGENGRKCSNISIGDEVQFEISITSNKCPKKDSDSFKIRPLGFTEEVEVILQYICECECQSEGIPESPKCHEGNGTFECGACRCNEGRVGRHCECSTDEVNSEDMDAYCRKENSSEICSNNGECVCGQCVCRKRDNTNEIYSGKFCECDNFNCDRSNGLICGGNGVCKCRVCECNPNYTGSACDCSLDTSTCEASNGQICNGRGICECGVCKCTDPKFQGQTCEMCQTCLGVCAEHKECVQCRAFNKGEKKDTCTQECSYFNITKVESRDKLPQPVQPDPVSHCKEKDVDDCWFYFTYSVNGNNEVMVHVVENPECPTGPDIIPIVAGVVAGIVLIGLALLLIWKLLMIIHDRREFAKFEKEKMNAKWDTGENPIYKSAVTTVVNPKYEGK
Integrin alpha-5/beta-1, sequence (P08648 42-894 limits assumed): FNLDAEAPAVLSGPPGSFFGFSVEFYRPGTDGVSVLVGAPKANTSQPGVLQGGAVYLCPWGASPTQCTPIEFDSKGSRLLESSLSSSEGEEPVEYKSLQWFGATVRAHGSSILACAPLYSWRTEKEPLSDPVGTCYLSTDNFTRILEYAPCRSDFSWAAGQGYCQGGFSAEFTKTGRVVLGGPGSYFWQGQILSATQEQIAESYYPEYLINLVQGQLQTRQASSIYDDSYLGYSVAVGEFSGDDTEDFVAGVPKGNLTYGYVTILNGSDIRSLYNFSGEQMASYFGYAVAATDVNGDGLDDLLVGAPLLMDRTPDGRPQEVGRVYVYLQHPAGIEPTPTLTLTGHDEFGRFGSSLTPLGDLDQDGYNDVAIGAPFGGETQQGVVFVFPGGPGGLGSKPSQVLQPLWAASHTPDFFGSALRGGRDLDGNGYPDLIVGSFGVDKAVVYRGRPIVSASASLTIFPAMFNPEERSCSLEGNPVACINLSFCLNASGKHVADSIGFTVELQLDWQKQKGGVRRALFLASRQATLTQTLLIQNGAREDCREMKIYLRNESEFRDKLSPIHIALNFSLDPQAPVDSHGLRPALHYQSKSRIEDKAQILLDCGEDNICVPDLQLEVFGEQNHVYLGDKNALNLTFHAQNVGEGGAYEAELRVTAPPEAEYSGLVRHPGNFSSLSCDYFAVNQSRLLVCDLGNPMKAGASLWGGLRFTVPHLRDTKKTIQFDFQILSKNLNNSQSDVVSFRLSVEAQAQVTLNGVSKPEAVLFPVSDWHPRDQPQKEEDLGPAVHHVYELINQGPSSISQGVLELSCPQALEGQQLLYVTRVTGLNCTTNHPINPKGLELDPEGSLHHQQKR
Integrin alpha-5/beta-1, sequence (P08648 895-1049 limits assumed): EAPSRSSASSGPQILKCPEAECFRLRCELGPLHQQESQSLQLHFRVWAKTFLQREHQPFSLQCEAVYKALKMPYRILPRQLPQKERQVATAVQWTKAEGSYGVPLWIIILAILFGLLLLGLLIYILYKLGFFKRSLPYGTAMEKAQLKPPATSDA

| SMILES | Bleeding time (Canis familiaris) [min] | also measured |
| --- | --- | --- |
| COc1ccc(C[C@@H]2NC(=O)[C@H](CC(=O)O)NC(=O)CNC(=O)[C@H](CCCNC(=N)N)NC(=O)[C@@H]3CCCN3C(=O)[C@H](CC(N)=O)NC(=O)[C@@H](NC(C)=O)CSSC[C@@H](C(N)=O)NC(=O)[C@H](C)NC2=O)cc1 | >30 |  |
| COc1ccc(C[C@@H]2NC(=O)[C@H](CC(=O)O)NC(=O)CNC(=O)[C@H](CCCN=C(N)N)NC(=O)[C@@H]3CCCN3C(=O)[C@H](CC(N)=O)NC(=O)[C@@H](NC(C)=O)CSSC[C@@H](C(N)=O)NC(=O)[C@H](CCCN=C(N)N)NC2=O)cc1 | 3 |  |
| COc1ccc(C[C@@H]2NC(=O)[C@H](CC(=O)O)NC(=O)CNC(=O)[C@H](CCCNC(=N)N)NC(=O)[C@@H]3CCCN3C(=O)[C@H](CC(N)=O)NC(=O)[C@@H](NC(C)=O)CSSC[C@@H](C(N)=O)NC(=O)[C@H](CCC(=O)O)NC2=O)cc1 | > 30 |  |
| COc1ccc(C[C@@H]2NC(=O)[C@H](CC(=O)O)NC(=O)CNC(=O)[C@H](CCCNC(=N)N)NC(=O)[C@@H]3CCCN3C(=O)[C@H](CC(N)=O)NC(=O)[C@@H](NC(C)=O)CSSC[C@@H](C(N)=O)NC(=O)[C@H](CC(C)C)NC2=O)cc1 | 21 |  |
| COc1ccc(C[C@@H]2NC(=O)[C@H](CC(=O)O)NC(=O)CNC(=O)[C@H](CCCCN)NC(=O)[C@@H]3CCCN3C(=O)[C@H](CC(N)=O)NC(=O)[C@@H](NC(C)=O)CSSC[C@@H](C(N)=O)NC(=O)[C@H](CCCN=C(N)N)NC2=O)cc1 | 3.5 |  |
| CCOc1ccc(C[C@@H]2NC(=O)[C@H](CC(=O)O)NC(=O)CNC(=O)[C@H](CCCN=C(N)N)NC(=O)[C@@H]3CCCN3C(=O)[C@H](CC(N)=O)NC(=O)[C@@H](NC(C)=O)CSSC[C@@H](C(N)=O)NC(=O)[C@H](CCCN=C(N)N)NC2=O)cc1 |  | IC50 (Homo sapiens): 0.22 µM; IC50 (Integrin alpha-5/beta-1): 10 µM; IC50 (Integrin alpha-V/beta-5): 8.4 µM; IC50 [1]: 0.004 µM |
